For test [1], the species on record is Homo sapiens. The test is described as follows: Selectivity index, ratio of IC50 for inhibition of tPA (unknown origin) to IC50 for Inhibition of human plasmin.
For test [2], the species on record is Homo sapiens. Put plainly: Selectivity index, ratio of IC50 for inhibition of activated beta-factor 9 (unknown origin) to IC50 for Inhibition of human plasmin.
Test [3] is filed under the species Homo sapiens. The test is described as follows: Selectivity index, ratio of IC50 for inhibition of human thrombin to IC50 for Inhibition of human plasmin.
For another test, the target named is Plasma kallikrein (Homo sapiens, UniProt P03952). Put plainly: Inhibition of plasma KLK (unknown origin) using Ac-NLTR-pNA as substrate after 30 mins relative to untreated control.
Sequence of Plasma kallikrein (P03952 20-390 limits assumed): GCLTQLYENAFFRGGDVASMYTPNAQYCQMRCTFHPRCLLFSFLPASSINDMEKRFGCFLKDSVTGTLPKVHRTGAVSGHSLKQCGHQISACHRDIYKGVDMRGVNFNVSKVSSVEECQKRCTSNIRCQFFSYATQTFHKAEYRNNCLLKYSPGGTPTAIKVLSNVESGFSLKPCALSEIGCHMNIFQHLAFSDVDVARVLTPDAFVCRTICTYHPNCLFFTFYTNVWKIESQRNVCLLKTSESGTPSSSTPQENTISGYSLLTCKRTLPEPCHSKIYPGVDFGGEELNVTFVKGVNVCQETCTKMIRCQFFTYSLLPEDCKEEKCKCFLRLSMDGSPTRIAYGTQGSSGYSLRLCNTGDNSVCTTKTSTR
Sequence of Plasma kallikrein (P03952 391-638 limits assumed): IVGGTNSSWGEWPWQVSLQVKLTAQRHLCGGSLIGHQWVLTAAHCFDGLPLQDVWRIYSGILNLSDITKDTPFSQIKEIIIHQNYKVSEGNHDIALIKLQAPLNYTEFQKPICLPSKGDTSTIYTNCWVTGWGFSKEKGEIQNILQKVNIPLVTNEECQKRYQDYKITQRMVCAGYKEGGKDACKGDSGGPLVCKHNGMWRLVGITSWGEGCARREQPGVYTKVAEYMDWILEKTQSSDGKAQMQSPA
A further test deals with T1, Coagulation factor XII (Homo sapiens, UniProt P00748).
T1 sequence (P00748 whole entry): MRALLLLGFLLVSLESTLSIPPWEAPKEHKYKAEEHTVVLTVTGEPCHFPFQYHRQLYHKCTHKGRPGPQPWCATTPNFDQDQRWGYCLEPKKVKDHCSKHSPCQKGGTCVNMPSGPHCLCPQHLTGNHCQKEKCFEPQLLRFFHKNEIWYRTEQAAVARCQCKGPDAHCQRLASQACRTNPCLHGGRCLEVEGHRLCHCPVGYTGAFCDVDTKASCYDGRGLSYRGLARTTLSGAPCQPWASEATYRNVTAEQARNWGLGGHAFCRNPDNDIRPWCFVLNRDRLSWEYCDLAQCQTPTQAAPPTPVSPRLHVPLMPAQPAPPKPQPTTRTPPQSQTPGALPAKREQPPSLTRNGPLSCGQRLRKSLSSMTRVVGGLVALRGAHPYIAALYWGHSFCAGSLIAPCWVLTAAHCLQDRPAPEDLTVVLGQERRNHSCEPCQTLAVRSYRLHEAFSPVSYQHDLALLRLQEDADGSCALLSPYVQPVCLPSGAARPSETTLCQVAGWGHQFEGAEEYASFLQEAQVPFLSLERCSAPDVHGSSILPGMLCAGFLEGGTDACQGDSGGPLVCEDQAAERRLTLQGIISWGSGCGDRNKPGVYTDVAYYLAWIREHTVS
The test is described as follows: Inhibition of activated beta-factor 12 (unknown origin) using Ac-QRFR-pNA as substrate after 30 mins relative to untreated control.

Test [4] addresses Tissue-type plasminogen activator (Homo sapiens, UniProt P00750). Put plainly: Inhibition of tPA (unknown origin) using Z-Pyr-Gly-Arg-MCA as substrate after 30 mins relative to untreated control.
The species entered for test [5] is Homo sapiens. The test is described as follows: Selectivity index, ratio of IC50 for inhibition of uPA (unknown origin) to IC50 for Inhibition of human plasmin.
The next test concerns the target Coagulation factor IX (Homo sapiens, UniProt P00740). Put plainly: Inhibition of activated beta-factor 9 (unknown origin) using Boc-QGR-MCA as substrate after 30 mins relative to untreated control.
Another test deals with Prothrombin (Homo sapiens, UniProt P00734). Put plainly: Inhibition of human thrombin using Ac-ATPR-pNA as substrate after 30 mins relative to untreated control.
Another test addresses T2, Serine protease 1 (Bos taurus, UniProt P00760).
T2 sequence (P00760 whole entry): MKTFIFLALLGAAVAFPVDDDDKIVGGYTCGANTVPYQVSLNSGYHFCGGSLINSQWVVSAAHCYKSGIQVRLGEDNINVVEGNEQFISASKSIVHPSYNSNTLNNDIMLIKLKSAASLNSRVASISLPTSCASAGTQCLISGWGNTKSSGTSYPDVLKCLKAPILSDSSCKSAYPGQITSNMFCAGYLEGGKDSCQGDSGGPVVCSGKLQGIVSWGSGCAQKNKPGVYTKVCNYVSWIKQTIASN
The test is described as follows: Inhibition of bovine cationic trypsin using Bz-FVR-pNA as substrate after 30 mins.

The target of test [6] is T3, Plasminogen (Homo sapiens, UniProt P00747). Put plainly: Inhibition of human plasmin using Ac-RM(O2)YR-pNA as substrate after 30 mins.
T3 sequence (P00747 97-580 limits assumed): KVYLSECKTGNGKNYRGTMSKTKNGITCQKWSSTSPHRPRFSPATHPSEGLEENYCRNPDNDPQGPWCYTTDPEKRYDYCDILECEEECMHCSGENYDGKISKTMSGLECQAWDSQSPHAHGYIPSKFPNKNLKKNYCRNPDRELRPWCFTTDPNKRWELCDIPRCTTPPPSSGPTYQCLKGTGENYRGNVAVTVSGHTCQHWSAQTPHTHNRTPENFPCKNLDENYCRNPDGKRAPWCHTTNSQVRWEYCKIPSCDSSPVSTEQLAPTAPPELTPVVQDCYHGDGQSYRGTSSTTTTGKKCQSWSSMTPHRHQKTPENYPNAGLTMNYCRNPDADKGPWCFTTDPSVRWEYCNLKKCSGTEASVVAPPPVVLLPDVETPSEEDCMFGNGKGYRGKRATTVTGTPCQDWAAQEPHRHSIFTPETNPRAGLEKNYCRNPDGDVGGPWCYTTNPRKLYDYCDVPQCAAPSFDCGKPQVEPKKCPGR
T3 sequence (P00747 581-810 limits assumed): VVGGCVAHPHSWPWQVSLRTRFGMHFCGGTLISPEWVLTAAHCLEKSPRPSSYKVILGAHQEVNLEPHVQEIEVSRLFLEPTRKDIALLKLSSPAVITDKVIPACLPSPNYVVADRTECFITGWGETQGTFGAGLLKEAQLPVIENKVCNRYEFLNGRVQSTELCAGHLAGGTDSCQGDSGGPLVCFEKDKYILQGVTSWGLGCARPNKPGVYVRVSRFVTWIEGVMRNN
Test [7] deals with Urokinase-type plasminogen activator (Homo sapiens, UniProt P00749). Put plainly: Inhibition of uPA (unknown origin) using Z-Pyr-Gly-Arg-MCA as substrate after 30 mins relative to untreated control.
Test [8] has as its target T3, Plasminogen. Put plainly: Inhibition of plasmin in human plasma assessed as reduction in tPA and thrombin-induced fibrinolysis at 400 nM by fibrin light scattering analysis relative to control. In kind it is cell-free. The method in brief:
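Pooled citrated human plasma with inhibitor in Tris-HCl pH 7.4, 150 mM NaCl, 30 mM CaCl2, plasma 1:5 final. Clotting and lysis started with tPA (1.5 nM) and thrombin (2.5 nM). Fibrin formation and lysis followed by light scattering at 405 nm over 1 h. Mean of three independent experiments, each with 12 technical replicates.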

Test [9] is filed under the species Homo sapiens. The test is described as follows: Selectivity index, ratio of IC50 for inhibition of plasma KLK (unknown origin) to IC50 for Inhibition of human plasmin.
For another test, the target named is Coagulation factor X (Homo sapiens, UniProt P00742). The test is described as follows: Inhibition of activated factor 10 (unknown origin) using Ac-QRSR-pNA as substrate after 30 mins relative to untreated control.
Sequence of Coagulation factor X (P00742 41-179 limits assumed): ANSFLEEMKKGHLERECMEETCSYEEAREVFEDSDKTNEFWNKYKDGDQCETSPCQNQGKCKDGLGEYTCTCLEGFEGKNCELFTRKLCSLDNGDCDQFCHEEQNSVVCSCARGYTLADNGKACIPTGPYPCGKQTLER
Sequence of Coagulation factor X (P00742 235-488 limits assumed): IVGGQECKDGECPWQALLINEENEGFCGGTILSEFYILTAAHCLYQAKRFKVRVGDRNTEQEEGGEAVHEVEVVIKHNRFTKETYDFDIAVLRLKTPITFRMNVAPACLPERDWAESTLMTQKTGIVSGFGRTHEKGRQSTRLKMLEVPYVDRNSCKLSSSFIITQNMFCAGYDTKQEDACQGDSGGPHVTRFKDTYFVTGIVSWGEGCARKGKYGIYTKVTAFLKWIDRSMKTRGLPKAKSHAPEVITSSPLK
A further test addresses T4, Cathepsin G (Homo sapiens, UniProt P08311).
T4 sequence (P08311 whole entry): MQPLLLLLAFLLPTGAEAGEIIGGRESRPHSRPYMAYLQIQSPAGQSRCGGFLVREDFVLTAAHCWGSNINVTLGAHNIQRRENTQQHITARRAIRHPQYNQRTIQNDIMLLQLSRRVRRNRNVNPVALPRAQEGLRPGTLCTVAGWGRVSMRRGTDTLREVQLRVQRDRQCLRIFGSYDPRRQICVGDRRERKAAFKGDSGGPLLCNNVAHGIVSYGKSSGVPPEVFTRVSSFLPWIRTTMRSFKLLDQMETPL
The test is described as follows: Inhibition of human cathepsin G using Suc-AAPF-MCA as substrate after 30 mins.

Test [10] concerns the target T3, Plasminogen. The test is described as follows: Inhibition of human plasmin assessed as association rate constant using Ac-RM(O2)YR-pNA as substrate after 30 mins.
In test [11] the target is T3, Plasminogen. Put plainly: Inhibition of human plasmin assessed as dissociation rate constant using Ac-RM(O2)YR-pNA as substrate after 30 mins. The method in brief:
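koff from the Baici and Gyger-Marazzi method: the lag phase before steady-state hydrolysis was compared between protease/inhibitor preincubated and substrate plus inhibitor added together. Human plasmin in 100 mM Tris pH 8.0, 100 mM NaCl, 0.005% Triton X-100, pNA substrate read at 405 nm.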

The species entered for test [12] is Homo sapiens. The test is described as follows: Selectivity index, ratio of IC50 for inhibition of activated beta-factor 12 (unknown origin) to IC50 for Inhibition of human plasmin.
The species named for test [13] is Homo sapiens. Put plainly: Selectivity index, ratio of IC50 for inhibition of matriptase (unknown origin) to IC50 for Inhibition of human plasmin.

pKi: −log10 of the molar value. Residues, ends and D or L forms follow the SMILES beside them. Some results are limits rather than exact numbers.

Sequence of Tissue-type plasminogen activator (P00750 whole entry): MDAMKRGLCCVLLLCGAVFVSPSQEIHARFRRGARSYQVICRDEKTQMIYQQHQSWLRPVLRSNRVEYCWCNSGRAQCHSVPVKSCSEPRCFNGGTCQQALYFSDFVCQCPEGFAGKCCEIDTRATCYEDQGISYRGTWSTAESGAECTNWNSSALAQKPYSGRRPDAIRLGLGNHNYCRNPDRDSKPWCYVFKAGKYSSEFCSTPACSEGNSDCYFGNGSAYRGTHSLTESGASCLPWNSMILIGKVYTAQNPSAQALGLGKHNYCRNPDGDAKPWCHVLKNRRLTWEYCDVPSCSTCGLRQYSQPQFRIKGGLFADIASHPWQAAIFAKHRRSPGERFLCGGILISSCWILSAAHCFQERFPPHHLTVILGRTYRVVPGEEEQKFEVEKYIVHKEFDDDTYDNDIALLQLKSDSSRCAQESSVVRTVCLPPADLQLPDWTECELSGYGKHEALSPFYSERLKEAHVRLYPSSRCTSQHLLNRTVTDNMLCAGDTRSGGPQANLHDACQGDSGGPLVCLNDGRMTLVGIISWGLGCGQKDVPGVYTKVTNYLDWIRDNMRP
Sequence of Coagulation factor IX (P00740 47-191 limits assumed): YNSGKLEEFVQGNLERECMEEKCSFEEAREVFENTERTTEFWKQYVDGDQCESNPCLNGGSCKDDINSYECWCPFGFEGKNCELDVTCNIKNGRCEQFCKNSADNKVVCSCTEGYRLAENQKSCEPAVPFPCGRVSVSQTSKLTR
Sequence of Coagulation factor IX (P00740 227-461 limits assumed): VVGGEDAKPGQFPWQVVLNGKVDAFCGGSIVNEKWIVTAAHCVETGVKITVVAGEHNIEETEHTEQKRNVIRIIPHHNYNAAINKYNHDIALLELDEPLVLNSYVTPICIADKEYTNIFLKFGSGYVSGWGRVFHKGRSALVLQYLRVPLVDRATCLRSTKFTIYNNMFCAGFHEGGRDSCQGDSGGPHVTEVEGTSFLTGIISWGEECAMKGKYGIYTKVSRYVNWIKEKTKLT

The pKi is −log10 of the Ki, conventionally taken in molar units. A word on the inhibition: it is the percentage by which the read-out fell short of the control. In the case of `CC[C@H](C)[C@@H]1NC(=O)[C@@H]2CCCN2C(=O)[C@@H]2CCCN2C(=O)[C@H](CCCCN)NC(=O)[C@H](CO)NC(=O)[C@H](CCCCN)NC(=O)[C@H](Cc2ccc(O)cc2)NC(=O)[C@@H]2CSSC[C@H](NC1=O)C(=O)N[C@@H](Cc1ccccc1)C(=O)N1CCC[C@H]1C(=O)N[C@@H](CC(=O)O)C(=O)NCC(=O)N[C@@H](CCCNC(=N)N)C(=O)N2` (HELM PEPTIDE1{C.F.P.D.G.R.C.Y.K.S.K.P.P.I}$PEPTIDE1,PEPTIDE1,1:R3-7:R3|PEPTIDE1,PEPTIDE1,1:R1-14:R2$$$V2.0), the Ratio IC50 in the test filed under Homo sapiens [1], in the test filed under Homo sapiens [2], in the test listed under Homo sapiens [3], in the test listed under Homo sapiens [5], in the test filed under Homo sapiens [9] and in the test filed under Homo sapiens [12] was greater than 1e+06 throughout. In the test listed under Homo sapiens [13], the Ratio IC50 was greater than 1e+06. The pKi at Plasma kallikrein is less than 4.30; at Coagulation factor XII, less than 4.30; in [4], less than 4.30; on Coagulation factor IX, less than 4.30; at Prothrombin it was less than 4.30; on Serine protease 1, 6.80. Further, the pKi is 10.29 at Plasminogen [6], less than 4.30 in [7], less than 4.30 on Coagulation factor X and 4.54 at Cathepsin G. The inhibition on Plasminogen [8] amounted to 100%. In addition, the K worked out at 1.9 ×10⁷ /M/s at Plasminogen [10] and 9.9 ×10⁻⁴ /s on Plasminogen [11].

These data come from ChEMBL document CHEMBL4371033, “Highly Potent and Selective Plasmin Inhibitors Based on the Sunflower Trypsin Inhibitor-1 Scaffold Attenuate Fibrinolysis in Plasma” (J Med Chem, 2019).
